This note sets out measurements from ChEMBL document CHEMBL2010765, “Structure-activity relationship (SAR) development and discovery of potent indole-based inhibitors of the hepatitis C virus (HCV) NS5B polymerase” (J Med Chem, 2012).

Some results are limits rather than exact numbers.

Series [1] deals with Hepatitis C virus. The experiment in a line: Antiviral activity against HCV infected in human hepatoma cells. It is filed as functional, organism-based, Hepacivirus hominis.
Series [2] can be described thus: Permeability from apical to basal side of human Caco2 cells. It is filed as ADME, cell-based. As to conditions: Caco-2, read-out: permeability; call rule not given here.
A short description of series [3]: AUC (0 to 24 hrs) in rat at 10 mg/kg, po. Also noted: time < 24 hr, dose 10 mg/kg, route oral. As to conditions: plasma. It is filed as ADME, organism-based.
The target of series [4] is T1, Cytochrome P450 2C19 (Homo sapiens, UniProt P33261). Kind of series: Inhibition of CYP2C19 preincubated prior to substrate addition. It is filed as ADME.
T1 sequence (P33261 whole entry): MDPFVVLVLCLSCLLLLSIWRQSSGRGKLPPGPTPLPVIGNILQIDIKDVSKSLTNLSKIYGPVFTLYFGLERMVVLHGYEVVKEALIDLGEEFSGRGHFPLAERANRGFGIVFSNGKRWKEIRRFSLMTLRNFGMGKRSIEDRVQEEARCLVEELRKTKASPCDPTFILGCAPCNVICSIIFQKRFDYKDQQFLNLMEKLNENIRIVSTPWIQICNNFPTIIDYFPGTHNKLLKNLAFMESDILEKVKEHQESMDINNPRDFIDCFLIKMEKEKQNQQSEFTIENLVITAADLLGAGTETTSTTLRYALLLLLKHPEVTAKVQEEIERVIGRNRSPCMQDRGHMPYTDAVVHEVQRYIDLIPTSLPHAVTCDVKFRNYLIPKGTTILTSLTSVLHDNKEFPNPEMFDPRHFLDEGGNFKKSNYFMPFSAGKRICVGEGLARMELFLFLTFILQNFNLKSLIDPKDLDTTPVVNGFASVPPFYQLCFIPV
Series [5] has as its target T2, Cytochrome P450 2D6 (Homo sapiens, UniProt P10635). The experiment in a line: Inhibition of CYP2D6 co-incubated with substrate. It is filed as ADME.
For series [6], the target named is T3, Cytochrome P450 3A4 (Homo sapiens, UniProt P08684). The experiment in a line: Inhibition of CYP3A4 co-incubated with substrate. It is filed as ADME.
T3 sequence (P08684 whole entry): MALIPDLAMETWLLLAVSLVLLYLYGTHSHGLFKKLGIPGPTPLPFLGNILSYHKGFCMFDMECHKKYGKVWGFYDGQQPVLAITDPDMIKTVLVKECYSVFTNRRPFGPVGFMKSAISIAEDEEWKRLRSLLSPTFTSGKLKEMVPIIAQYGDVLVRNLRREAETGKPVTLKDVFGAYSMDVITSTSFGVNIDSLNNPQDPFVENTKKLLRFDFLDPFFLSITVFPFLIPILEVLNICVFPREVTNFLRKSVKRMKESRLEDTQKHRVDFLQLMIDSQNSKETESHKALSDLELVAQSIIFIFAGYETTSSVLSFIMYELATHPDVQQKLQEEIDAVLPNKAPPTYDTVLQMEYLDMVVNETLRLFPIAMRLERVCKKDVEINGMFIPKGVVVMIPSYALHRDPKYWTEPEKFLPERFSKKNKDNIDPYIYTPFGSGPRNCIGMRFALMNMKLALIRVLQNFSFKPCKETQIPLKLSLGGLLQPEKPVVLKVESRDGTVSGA
A short description of series [7]: AUC (0 to 24 hrs) in dog at 2 mg/kg, po. It is filed as ADME, organism-based, Canis lupus familiaris. Particulars: plasma. Further details: time < 24 hr, dose 2 mg/kg, route oral.
Series [8] deals with T2, Cytochrome P450 2D6. The experiment in a line: Inhibition of CYP2D6 preincubated prior to substrate addition. It is filed as ADME.
Series [9] has as its target T1, Cytochrome P450 2C19. Kind of series: Inhibition of CYP2C19 co-incubated with substrate. It is filed as ADME.
Series [10] addresses T4, Cytochrome P450 2C9 (Homo sapiens, UniProt P11712). The experiment in a line: Inhibition of CYP2C9 preincubated prior to substrate addition. It is filed as ADME.
The test system of series [11] is Hepatitis C virus. The experiment in a line: Inhibition of HCV subtype 1b NS5B Cdelta21 RNA dependent RNA polymerase expressed in Escherichia coli JM109 assessed as inhibition of [alpha32P]CTP incorporation after 1 hr by scintillation assay. Further details: species or system Hepatitis C virus subtype 1b. Particulars: JM 109, 1 h.
The nature of series [12]: Clearance in human hepatocytes assessed per million cells. It is filed as ADME, cell-based, Hepatocyte. As to conditions: read-out: CLH.
For series [13], the target named is T3, Cytochrome P450 3A4. Kind of series: Inhibition of CYP3A4 preincubated prior to substrate addition. It is filed as ADME.
For series [14], the target named is Voltage-gated inwardly rectifying potassium channel KCNH2 (Homo sapiens, UniProt Q12809). Kind of series: Inhibition of human ERG at 10 uM by efflux assay.
Voltage-gated inwardly rectifying potassium channel KCNH2, sequence (Q12809 whole entry): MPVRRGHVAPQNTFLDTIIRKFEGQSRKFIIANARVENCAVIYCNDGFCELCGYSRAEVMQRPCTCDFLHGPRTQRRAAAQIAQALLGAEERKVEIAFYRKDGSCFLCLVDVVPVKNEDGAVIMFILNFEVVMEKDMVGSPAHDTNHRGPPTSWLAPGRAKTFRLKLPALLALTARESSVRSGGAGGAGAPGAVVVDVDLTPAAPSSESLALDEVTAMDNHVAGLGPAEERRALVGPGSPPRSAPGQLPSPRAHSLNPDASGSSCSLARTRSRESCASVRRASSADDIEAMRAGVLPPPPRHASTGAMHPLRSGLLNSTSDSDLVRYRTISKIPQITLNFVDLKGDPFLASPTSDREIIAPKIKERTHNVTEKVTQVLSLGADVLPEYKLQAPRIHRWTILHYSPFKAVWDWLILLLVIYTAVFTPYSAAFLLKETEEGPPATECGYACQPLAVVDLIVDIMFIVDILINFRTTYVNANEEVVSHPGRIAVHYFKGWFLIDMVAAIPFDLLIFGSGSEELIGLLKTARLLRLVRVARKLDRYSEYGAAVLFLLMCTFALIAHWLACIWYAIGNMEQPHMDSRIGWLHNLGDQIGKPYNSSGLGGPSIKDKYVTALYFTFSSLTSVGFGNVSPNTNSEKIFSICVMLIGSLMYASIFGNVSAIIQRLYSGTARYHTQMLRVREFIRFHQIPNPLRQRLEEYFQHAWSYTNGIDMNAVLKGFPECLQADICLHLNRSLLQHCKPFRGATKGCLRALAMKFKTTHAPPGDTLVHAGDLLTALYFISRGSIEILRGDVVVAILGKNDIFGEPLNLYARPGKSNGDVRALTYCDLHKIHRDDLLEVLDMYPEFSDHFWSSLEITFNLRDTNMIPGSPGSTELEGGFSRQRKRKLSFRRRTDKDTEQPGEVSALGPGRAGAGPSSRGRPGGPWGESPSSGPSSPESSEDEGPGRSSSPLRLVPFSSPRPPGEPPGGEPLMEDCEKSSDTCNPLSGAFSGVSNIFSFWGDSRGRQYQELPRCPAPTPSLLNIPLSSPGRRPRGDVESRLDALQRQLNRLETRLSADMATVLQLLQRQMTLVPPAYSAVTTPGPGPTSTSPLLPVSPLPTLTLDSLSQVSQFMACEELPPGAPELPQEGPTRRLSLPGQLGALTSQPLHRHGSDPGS
For series [15], the target named is T4, Cytochrome P450 2C9. The experiment in a line: Inhibition of CYP2C9 co-incubated with substrate. It is filed as ADME.
Series [16] is described as follows: Drug uptake in rat liver at 10 mg/kg, po after 6 hrs. As to conditions: read-out: Drug uptake. Also noted: dose 10 mg/kg, route oral. It is filed as ADME, organism-based. An outline of the steps: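 Rats dosed orally at 10 mg/kg; liver tissue concentration measured 6 h after dosing, reported in ng/g.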

T4 sequence (P11712 whole entry): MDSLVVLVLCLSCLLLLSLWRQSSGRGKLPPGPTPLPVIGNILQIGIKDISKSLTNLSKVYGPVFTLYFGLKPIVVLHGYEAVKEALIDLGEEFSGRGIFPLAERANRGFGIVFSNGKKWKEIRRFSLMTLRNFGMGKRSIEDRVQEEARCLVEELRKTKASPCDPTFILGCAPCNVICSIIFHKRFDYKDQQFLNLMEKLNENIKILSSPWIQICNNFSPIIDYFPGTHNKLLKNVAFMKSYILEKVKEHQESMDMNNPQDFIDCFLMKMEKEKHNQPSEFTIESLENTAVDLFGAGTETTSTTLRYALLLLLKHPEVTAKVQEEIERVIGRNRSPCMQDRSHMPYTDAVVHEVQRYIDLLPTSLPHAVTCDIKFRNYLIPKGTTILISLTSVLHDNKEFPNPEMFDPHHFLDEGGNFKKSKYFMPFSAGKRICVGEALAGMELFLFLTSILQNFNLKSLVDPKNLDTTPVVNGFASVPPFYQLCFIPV
T2 sequence (P10635 whole entry): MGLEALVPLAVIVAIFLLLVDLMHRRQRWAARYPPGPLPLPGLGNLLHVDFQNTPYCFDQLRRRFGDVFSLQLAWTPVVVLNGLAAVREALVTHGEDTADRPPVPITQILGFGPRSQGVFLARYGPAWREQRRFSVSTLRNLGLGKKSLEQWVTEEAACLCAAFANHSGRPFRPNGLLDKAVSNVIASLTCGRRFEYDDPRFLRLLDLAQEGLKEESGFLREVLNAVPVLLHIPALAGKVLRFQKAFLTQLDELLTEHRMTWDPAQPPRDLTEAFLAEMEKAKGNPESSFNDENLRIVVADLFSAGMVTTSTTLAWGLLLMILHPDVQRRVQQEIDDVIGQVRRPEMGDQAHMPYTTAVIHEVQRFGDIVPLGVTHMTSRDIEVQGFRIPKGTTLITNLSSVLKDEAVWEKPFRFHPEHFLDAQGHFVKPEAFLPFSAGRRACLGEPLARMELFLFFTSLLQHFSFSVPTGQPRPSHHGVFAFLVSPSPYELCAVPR

In the series with Hepatitis C virus [1], `Cc1cc2c(-c3ccc[nH]c3=O)c(C(=O)NS(=O)(=O)C3CC3)n(Cc3cc(F)ccc3F)c2cc1F` displayed an EC50 of 0.02 µM. Besides, the Papp A→B in series [2] amounted to 3.5 ×10⁻⁶ cm/s. Besides, the AUC(0-t) at 24 h in series [3] is 14 µM·h; in [7], 8 µM·h. Moreover, the IC50 against Cytochrome P450 2C19 [4], at Cytochrome P450 2D6 [5], on Cytochrome P450 3A4 [6], on Cytochrome P450 2D6 [8], on Cytochrome P450 2C19 [9] and against Cytochrome P450 2C9 [10] was over 20 µM throughout. Further, the IC50 in the series with Hepatitis C virus [11] is 0.008 µM; against Cytochrome P450 3A4 [13] it was over 20 µM; on Cytochrome P450 2C9 [15], over 20 µM. Also, the hepatocyte CLint in series [12] is under 1 µL/min/1e6 cells. Further, the “inhibition (INH)” value in series [14] is given as “Not Active”. The concentration at 6 h in series [16] worked out at 5850 ng/g.
